ChEMBL document CHEMBL3526015, “Metabolism of the c-Fos/activator protein-1 inhibitor T-5224 by multiple human UDP-glucuronosyltransferase isoforms” (Drug Metab Dispos, 2011)

Key:
Cytochrome P450 1A2 = biological target: T1, Cytochrome P450 1A2 (Homo sapiens, UniProt P05177); test: Drug metabolism assessed as human CYP1A2-mediated metabolite formation at 2 uM after 30 mins by HPLC method; format: ADME; conditions: recombinant enzyme, 0.5 h
T1 sequence (P05177 whole entry): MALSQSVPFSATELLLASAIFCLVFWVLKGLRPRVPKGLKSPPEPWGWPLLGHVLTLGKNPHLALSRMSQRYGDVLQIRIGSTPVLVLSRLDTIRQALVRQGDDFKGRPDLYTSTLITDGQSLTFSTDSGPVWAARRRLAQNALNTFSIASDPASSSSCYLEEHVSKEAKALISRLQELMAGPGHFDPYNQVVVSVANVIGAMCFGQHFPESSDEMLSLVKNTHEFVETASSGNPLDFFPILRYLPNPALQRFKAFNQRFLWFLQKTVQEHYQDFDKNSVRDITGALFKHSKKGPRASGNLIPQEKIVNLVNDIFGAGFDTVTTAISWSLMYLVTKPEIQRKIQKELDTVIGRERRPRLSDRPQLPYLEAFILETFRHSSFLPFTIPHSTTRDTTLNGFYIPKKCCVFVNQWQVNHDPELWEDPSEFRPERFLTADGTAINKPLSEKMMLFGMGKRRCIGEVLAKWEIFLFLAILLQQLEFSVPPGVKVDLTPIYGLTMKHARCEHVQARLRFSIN
Summary of the method: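 Each recombinant human P450 was used at 50 pmol/mL with an NADPH-generating system and 2 μM 14C-T-5224 (0.5% DMSO final). Buffer was 100 mM Tris-HCl pH 7.5, except 100 mM potassium phosphate pH 7.4 for CYP2A6 and CYP2C9*1. Incubation ran 30 min at 37°C and was stopped with acetonitrile/methanol. Radioactive metabolite peaks were detected by C18 HPLC.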

Liver microsome [1] = test: Drug metabolism in human liver microsomes assessed as T-5224 hydroxyl O-glucuronide formation per mg protein after 10 to 60 mins by HPLC method; format: ADME
Summary of the method: (§1)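 Pooled liver (0.5 mg protein/mL) or intestinal (0.25 mg protein/mL) microsomes in 50 mM Tris-HCl pH 7.5, 8 mM MgCl2, alamethicin, 2% DMSO. T-5224 at 1–50 μM, 5 min preincubation at 37°C, started with 2 mM UDPGA. Incubated 10 min, or 20 min for intestinal microsomes at 1–5 μM. Acetonitrile stop, glucuronides by HPLC at 290 nm. Triplicates fitted to a substrate-inhibition model.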

[2] = Drug metabolism in human intestinal microsomes assessed as T-5224 acyl O-glucuronide formation after 10 to 60 mins by HPLC method; format: ADME, Intestine, Microsome
Summary of the method: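 Pooled liver microsomes (0.5 mg/mL) were incubated 10 min. Pooled intestinal microsomes (0.25 mg/mL) ran 10 min at T-5224 10–50 μM and 20 min at 1–5 μM. Buffer was 50 mM Tris-HCl pH 7.5 with 8 mM MgCl2, alamethicin and 2 mM UDPGA, at 37°C, in triplicate. Glucuronides G2/G3 were read by HPLC at 290 nm and fitted for Vmax/Km.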

Liver microsome [3] = test: Substrate inhibition of T-5224 hydroxyl O-glucuronide formation in human liver microsomes after 10 to 60 mins by HPLC method; summary of the method: as §1
Liver microsome [4] = test: Drug metabolism in pooled human liver microsomes assessed as T-5224 acyl O-glucuronide formation at 10 uM after 10 mins by HPLC method; format: ADME
Summary of the method: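 T-5224 at 10 μM incubated for 10 min at 37°C with UDPGA (2 mM) in pooled liver (0.5 mg protein/mL) or intestinal (0.25 mg protein/mL) microsomes. Buffer was 50 mM Tris-HCl pH 7.5 with 8 mM MgCl2 and alamethicin, after 5 min preincubation. Stopped with acetonitrile; glucuronides quantified by HPLC at 290 nm.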

[5] = biological target: T2, UDP-glucuronosyltransferase 1A3 (Homo sapiens, UniProt P35503); test: Drug metabolism assessed as Vmax/Km ratio for human UGT1A3-mediated T-5224 acyl O-glucuronide formation per mg protein after 10 to 60 mins in presence of UDP-glucuronic acid by HPLC method; format: ADME; conditions: recombinant enzyme
T2 sequence (P35503 whole entry): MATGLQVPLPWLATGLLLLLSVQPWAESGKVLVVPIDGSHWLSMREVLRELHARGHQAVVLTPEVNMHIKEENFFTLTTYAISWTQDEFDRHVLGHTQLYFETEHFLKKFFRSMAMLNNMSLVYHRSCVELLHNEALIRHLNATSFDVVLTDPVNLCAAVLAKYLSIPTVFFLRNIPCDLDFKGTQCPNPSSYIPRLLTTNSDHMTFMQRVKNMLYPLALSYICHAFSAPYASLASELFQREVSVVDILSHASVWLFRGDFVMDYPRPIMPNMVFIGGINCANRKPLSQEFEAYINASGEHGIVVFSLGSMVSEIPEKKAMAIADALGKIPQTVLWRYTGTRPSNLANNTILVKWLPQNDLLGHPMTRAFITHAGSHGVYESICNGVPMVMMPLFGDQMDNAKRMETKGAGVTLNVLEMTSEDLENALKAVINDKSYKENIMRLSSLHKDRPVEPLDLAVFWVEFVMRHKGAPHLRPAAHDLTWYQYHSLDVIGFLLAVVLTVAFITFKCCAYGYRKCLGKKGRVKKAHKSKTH
Summary of the method: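 Kinetics used recombinant UGT1A1, 1A3 or 1A8 (0.1 mg protein/mL) with T-5224 at 1–50 μM, 2 mM UDPGA and 60 min at 37°C, in triplicate. G2/G3 were measured by HPLC at 290 nm and fitted to a substrate-inhibition model (Vmax, Km, Ksi). UGT content was quantified by immunoblot, and kcat = Vmax/E0 was derived from it.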

[6] = biological target: T3, UDP-glucuronosyltransferase 1A1 (Homo sapiens, UniProt P22309); test: Drug metabolism assessed as human UGT1A1-mediated T-5224 hydroxyl O-glucuronide formation at 5 to 50 uM after 60 mins in presence of UDP-glucuronic acid by HPLC method; format: ADME; conditions: recombinant enzyme, 1 h
T3 sequence (P22309 whole entry): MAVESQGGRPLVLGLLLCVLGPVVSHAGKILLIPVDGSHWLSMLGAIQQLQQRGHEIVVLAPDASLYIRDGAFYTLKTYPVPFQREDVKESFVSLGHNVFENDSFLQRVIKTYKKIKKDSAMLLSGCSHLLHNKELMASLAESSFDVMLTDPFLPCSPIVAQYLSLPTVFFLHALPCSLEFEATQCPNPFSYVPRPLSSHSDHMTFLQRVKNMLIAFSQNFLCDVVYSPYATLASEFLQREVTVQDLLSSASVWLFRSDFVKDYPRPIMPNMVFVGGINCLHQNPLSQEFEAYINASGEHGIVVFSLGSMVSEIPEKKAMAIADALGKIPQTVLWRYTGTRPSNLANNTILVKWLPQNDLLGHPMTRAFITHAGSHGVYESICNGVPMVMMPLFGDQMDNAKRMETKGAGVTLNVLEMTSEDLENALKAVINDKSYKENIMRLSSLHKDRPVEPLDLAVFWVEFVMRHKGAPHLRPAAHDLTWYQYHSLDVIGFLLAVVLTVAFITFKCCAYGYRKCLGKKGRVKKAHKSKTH

Drug metabolism (Cytochrome P450 1A2): metabolite_not_detected
Vmax (Liver microsome [1]): 305 pmol/min
Km [2]: 5.88 µM
Ki (Liver microsome [3]): 27 µM
Drug metabolism (Liver microsome [4]): metabolite_detected
Vmax/Km [5]: 15.5 µL/min
Drug metabolism [6]: metabolite_detected
Compound: O=C(O)CCc1cc(C(=O)c2ccc(OC3CCCC3)cc2O)ccc1OCc1ccc2c(O)noc2c1
